Source: PubChem
In the library only some 1.6% were active in any assay of this set; here they are far more common.
ATG4B inhibitor = ATG4B protease inhibitors, primary screen, biochemical, fluorescence, uHTS; Cysteine protease ATG4B (Homo sapiens), Q9Y4P1; ATG4B cleavage of LC3-PLA2, NBD-HPC fluorescence, 1 h; inhibition, % at 8.33 µM; 0.51% of 340,000 active; in the data active = inhibition above about 40%
PKA-R2B act = activators of PKA-R2B holoenzyme, primary screen, biochemical, fluorescence polarization, Cy5-IP20, human; PKA-R2B holoenzyme dissociation; R2B truncated from residue 108, S112A mutant; 0% DMSO only, 100% 113 µM cGMP; activation, % at 11.4 µM; AID 504700, 2011; 0.079% of 340,000 active; cAMP-dependent protein kinase catalytic subunit beta (Homo sapiens) + cAMP-dependent …;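 active = activation above a cutoff set at the mean over all compounds plus 3 SD, cut at about 18% in these data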;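 also: higher means more holoenzyme dissociation and a rise in polarization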
Target sequence (P31323 whole entry, looked up, other chains not shown, the tested form may be a part): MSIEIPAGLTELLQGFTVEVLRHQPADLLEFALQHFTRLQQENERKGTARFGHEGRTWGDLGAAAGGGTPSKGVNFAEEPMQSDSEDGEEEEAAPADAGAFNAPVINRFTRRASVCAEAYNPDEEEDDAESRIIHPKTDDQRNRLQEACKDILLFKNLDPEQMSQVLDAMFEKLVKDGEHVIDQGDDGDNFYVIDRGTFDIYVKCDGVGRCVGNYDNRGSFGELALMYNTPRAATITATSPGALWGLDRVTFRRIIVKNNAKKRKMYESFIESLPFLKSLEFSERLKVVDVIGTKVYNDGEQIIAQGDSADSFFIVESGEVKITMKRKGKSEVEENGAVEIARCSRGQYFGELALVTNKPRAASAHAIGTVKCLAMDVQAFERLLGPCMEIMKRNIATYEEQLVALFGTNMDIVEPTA
HKDC1 inh = HKDC1 hexokinase inhibitors, primary screen, biochemical, fluorescence, uHTS. Q2TB90. recombinant HKDC1, G6PDH/diaphorase resazurin coupled fluorescence. inhibition, % at 20 µM. 0.16% of 340,000 active;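 active = inhibition above about 35% when tested at 20 µM, limit read from the data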
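Test system: Recombinant HKDC1 (HK5) hexokinase enzyme, produced in-house | Input: HKDC1 at 5 µg/mL | Buffer or medium: Tris pH 8.0 buffer with MgCl2, Tween-20, BSA, BME | Schedule: 90 min reaction incubation at room temperature, dark | Technique: Resazurin-to-resorufin fluorescence via G6PDH and diaphorase coupling, 525/613 nm | Controls: DMSO wells with and without enzyme mix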
T cell modulator = modulators of CD8 T cell-vesicle binding, primary screen, mouse 2C CD8+ T cells, flow cytometry; response (vesicle binding), % at 7 µM; 2C CD8+ T cell-vesicle binding; stronger effect = lower value; 0.068% of 330,000 active;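 active = response, share of CD8 T cells binding vesicles, and their 90th percentile fluorescence all below set limits, cut at about 80% in these data, passing the limit was not always enough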;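 also: values below 100% mean blocked vesicle binding to the CD8+ T cells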
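Read-out – percent CD8+ FL2 mean versus row control · System – murine 2C transgenic CD8+ T lymphocytes · Times – 1.5 h cell–vesicle binding at 37 °C, then 20 min icy labelling · Control set – naked vesicles low, QL9 vesicles with vehicle high · Detection – cytometric PE anti-B7-1 and Alexa647 anti-CD8 signals after 1% paraformaldehyde fixation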
PKA-R1A activ = activators of PKA-R1A holoenzyme, primary screen, biochemical, fluorescence polarization, Cy5-IP20, bovine R1A, mouse PKAc; cAMP-dependent protein kinase type I-alpha regulatory subunit (Bos taurus) + …; PKA-R1A dissociation; scaled: DMSO 0%, 113 µM cGMP 100%; activation, % at 11.4 µM; 0.083% of 340,000 active; AID 504707, 2011;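 active = percent activation above the mean of all tested compounds plus 3 SD, cut at about 19% in these data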;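 also: higher means more PKAc released from R1A so a rise in polarization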
PfGluPho inh = PfG6PD enzyme inhibitors, primary screen, biochemical, fluorescence intensity, uHTS; 0.78% of 350,000 active; PfGluPho enzyme, NADPH resazurin-diaphorase fluorescence; inhibition, % at 20 µM; AID 504690, 2011; glucose-6-phosphate dehydrogenase-6-phosphogluconolactonase (Plasmodium falciparum 3D7);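 active = inhibition reaching at least a set limit at 20 µM in the primary screen, cut at about 59% in these data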
PfGluPho conf = PfG6PD inhibitors, hit retest, confirmation, biochemical, fluorescence intensity, single concentration. shares compounds with PfGluPho inh. recombinant PfGluPho, NADPH-diaphorase-resazurin fluorescence. inhibition, % at 20 µM. 34% of 2,400 active;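 active = inhibition of at least 50% at 20 µM in any single replicate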
Diaphorase 10uM = diaphorase inhibitors and chemical oxidizers, confirmation, counter-screen for P. falciparum G6PD inhibitor project, biochemical, fluorescence intensity, 10 µM NADPH | shares compounds with PfGluPho inh | diaphorase-coupled resazurin reduction, NADPH 10 uM | inhibition, % at 20 µM | 39% of 820 active | AID 504862, 2011;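 active = average inhibition reaching 50% or more with the compound at 20 µM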;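 also: resorufin red fluorescence formed as diaphorase reduces resazurin using NADPH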
Diaphorase 30uM = diaphorase inhibitors and chemical oxidizers, confirmation, counter-screen for P. falciparum G6PD inhibitor project, biochemical, fluorescence intensity, 30 µM NADPH; shares compounds with PfGluPho inh; Diaphorase/resazurin coupled assay, resorufin fluorescence; inhibition, % at 20 µM; 29% of 820 active; AID 504863, 2011;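 active = inhibition averaging 50% or more, tested at 20 µM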
Of the large screens only hits and unclear results are named; the others gave an inactive call (follow-up assays come after a bar, where shown).

Cc1ccc(S(=O)(=O)N[C@H](C(=O)OCC(=O)NC(=O)Nc2ccc3c(c2)OCCO3)C(C)C)cc1	none
CC1=CC(=O)C(Sc2ccc(C)cc2)=CC1=O	PfGluPho inh 124 (no result: ATG4B inhibitor, HKDC1 inh, T cell modulator) | PfGluPho conf 109 | Diaphorase 10uM 90 | Diaphorase 30uM 64
Cc1cc(C)c(C)c(S(=O)(=O)Nc2ccccc2N2CCOCC2)c1C	PfGluPho inh 65 | PfGluPho conf inactive
O=C(c1cc(-c2ccc(Cl)cc2)on1)N1CCc2ccccc2C1	none
CC(C)(C)c1ccc(C(=O)Nc2cccc([N+](=O)[O-])c2)cc1	PfGluPho inh 74 | PfGluPho conf inactive
O=C(NNC(=S)Nc1ccc(F)cc1)c1cccc([N+](=O)[O-])c1	none
CC(=O)n1c(-c2ccccc2)c(-c2ccccc2)n(C)c1=O	none
N#Cc1ccc(COC(=O)CCc2c[nH]c3ccccc23)cc1	none
CC(=O)C1=C(O)C(=O)N(c2ccc(Br)cc2)C1c1ccccc1[N+](=O)[O-] (stereo not drawn)	none
COc1cc([N+](=O)[O-])ccc1-c1ccc(/C=N\n2cnnc2)o1	none
O=C(CNC(=O)c1ccccc1)NCC(=O)OCC(=O)c1ccc([N+](=O)[O-])cc1	PfGluPho inh 59 | PfGluPho conf 55 | Diaphorase 10uM inactive | Diaphorase 30uM inactive
Cc1ccc(C(=O)Nc2ccc(O)cc2C(=O)O)cc1C	none
Oc1cc(CNCc2ccccc2)c(O)cc1CNCc1ccccc1	PfGluPho inh 70 (no result: T cell modulator) | PfGluPho conf 49 | Diaphorase 10uM inactive | Diaphorase 30uM inactive
O=C(CNc1ccc2c(c1)OCO2)N/N=C\c1cn(Cc2ccccc2)c2ccccc12	PfGluPho inh 67 | PfGluPho conf 51 | Diaphorase 10uM inactive | Diaphorase 30uM inactive
C#CCOCCOCCOCCNc1nc(N2CCN(C(=O)CCCCCCCCCCNC(=O)Cn3cc(CCCCCN)nn3)CC2)nc(N2CCN(C(=O)CCCCCCCCCCNC(=O)[C@H](CO)n3cc(CCCCCN)nn3)CC2)n1	PfGluPho inh 61.6 | PfGluPho conf inactive
O=C(Nc1nc2c(s1)CCCC2)c1ccc(Br)s1	PfGluPho inh 68.4 | PfGluPho conf inactive
COc1cc(C(=O)OCC(=O)N2CCC(Cc3ccccc3)CC2)cc(OC)c1OC	none
CCOc1cc(/C=N/O)ccc1OS(=O)(=O)c1ccc(C)cc1	none
Nc1ccc2c(c1)C(O)c1cccc(C(=O)O)c1-2 (stereo not drawn)	none (no result: T cell modulator)
CCOc1ccc(S(=O)(=O)N(CC(=O)NCc2ccncc2)c2ccc(C)cc2)cc1	none
Cc1cccc(Sc2ccc([N+](=O)[O-])cc2[N+](=O)[O-])n1	PfGluPho inh 64 | PfGluPho conf inactive
COC(=O)c1ccc(/C=N/n2c(C)nc3ccccc3c2=O)cc1	none
Cn1cc(CC(=O)NCc2ccc(F)cc2)c2ccccc21	none
Cc1ccc(-n2c(SCC(=O)O)nc3c(sc(=S)n3-c3ccc(C)c(C)c3)c2=O)cc1	PfGluPho inh 75.0 | PfGluPho conf inactive
O=C(Nc1ccccc1SC(=O)c1ccccc1)c1ccccc1	PfGluPho inh 64 (no result: ATG4B inhibitor, HKDC1 inh, T cell modulator) | PfGluPho conf inactive
O=C(Cc1ccccc1)Nc1cccc([N+](=O)[O-])c1	none
Nc1cccc2c1C(=O)N(CC(=O)NC13CC4CC(CC(C4)C1)C3)C2=O	none
O=C(NNC(=O)c1ccccc1OCc1ccccc1)c1ccccc1O	PfGluPho inh 89.5 | PfGluPho conf 68.6 | Diaphorase 10uM 55.9 | Diaphorase 30uM 55.9
CCOC(=O)CSc1nc2c(c(=O)[nH]c(=O)n2C)n1CCc1ccccc1	none
CC1=C(C(=O)OCc2ccccc2)C(c2cccnc2)n2nnnc2N1 (stereo not drawn)	PfGluPho inh 61 | PfGluPho conf inactive
O=S(=O)(Nc1ccc(-c2csc(-c3ccccc3)n2)cc1)c1ccc(F)cc1	none
COCCOC(=O)c1c(C)n(C)c2ccc(OC(=O)N3CCOCC3)cc12	none
Cc1ccccc1CN1CCN(S(=O)(=O)c2ccc(F)cc2)CC1	none
Cc1cc(C)c(S(=O)(=O)Nc2ccc3c4c(cccc24)CC3)c(C)c1	PfGluPho inh 91 | PfGluPho conf inactive
S=C(N/N=C/c1ccc2ncccc2c1)Nc1cccnc1	PfGluPho inh 69 | PfGluPho conf inactive
CCN(CC(=O)Nc1ccc(NC(C)=O)cc1)C(=O)c1cc(-c2ccccc2Cl)nc2ccccc12	none (no result: T cell modulator)
CC1CCc2ccccc2N1CC(=O)Nc1cccc(S(=O)(=O)N2CCCC2)c1 (stereo not drawn)	none (no result: T cell modulator)
Oc1ccc(N2CCN(C(c3cccs3)c3nnnn3CCc3ccccc3)CC2)cc1 (stereo not drawn)	PfGluPho inh 66 | PfGluPho conf inactive
CC(C)C(=O)N1CCN(c2ccc([N+](=O)[O-])c(NC(C)c3ccccc3)c2)CC1 (stereo not drawn)	PfGluPho inh 80.9 | PfGluPho conf inactive
CCOc1ccccc1CNC(=O)C1CCCN(c2nnc(C)c3c(C)n(-c4ccccc4)nc23)C1 (stereo not drawn)	none
CC1=NOC(=O)/C1=C\c1ccc(-c2ccccc2Br)o1	PfGluPho inh 95.2 (no result: T cell modulator) | PfGluPho conf 51.0 | Diaphorase 10uM inactive | Diaphorase 30uM inactive
Cc1ccc(S(=O)(=O)Nc2ccccc2N=Cc2ccc([N+](=O)[O-])cc2[N+](=O)[O-])cc1	PfGluPho inh 84 (no result: T cell modulator) | PfGluPho conf inactive
COc1cc(N)c2ncccc2c1SC	PfGluPho inh 66 (no result: ATG4B inhibitor, HKDC1 inh, T cell modulator) | PfGluPho conf 62 | Diaphorase 10uM inactive | Diaphorase 30uM inactive
Brc1cccc(-c2nnc(SCc3nc4ccccc4[nH]3)o2)c1	PfGluPho inh 60.1 | PfGluPho conf inactive
O=c1[nH]c(=O)c2[nH]c(=S)n(-c3ccccc3)c2[nH]1	PfGluPho inh 63.8 (no result: T cell modulator) | PfGluPho conf inactive
C=C(C)c1cccc(C(C)(C)NC(=O)NNC(=O)c2ccccc2O)c1	none
CCOC(=O)c1sc2ccccc2c1OC(=O)c1ccccc1	none
COC(=O)Cc1sc(-c2ccccn2)nc1-c1ccccc1	PfGluPho inh 63 | PfGluPho conf inactive
